Source: ChEMBL document CHEMBL1155327, “2,4-Diamino-quinazolines as inhibitors of beta-catenin/Tcf-4 pathway: Potential treatment for colorectal cancer” (Bioorg Med Chem Lett, 2009)
Converted amounts (≈) assume the structure as drawn.

Experiments:
[1] = target: Catenin beta-1 (Homo sapiens) (UniProt P35222); assay: Inhibition of Beta-catenin/Tcf-4 pathway in human Tcf 33.13 cell assessed as inhibition of reporter activity by cell-based reporter assay
[2] = Cytotoxicity against human SV5A8 cells; assay type: functional, cell-based
Summary of the method: (§1)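 Reporter cell lines 22C11 and 33.13 with control line 5A8; IC50 from means of at least two experiments; toxicity flagged as the minimal dose where cell killing appeared by Renilla luciferase signal.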

[3] = target: Catenin beta-1 (Homo sapiens) (UniProt P35222); assay: Inhibition of Beta-catenin/Tcf-4 pathway in human Tcf22C11 cell assessed as inhibition of reporter activity by cell-based reporter assay
[4] = Inhibition of […]/Tcf-4 pathway in human Tcf22C11 cell assessed as inhibition of reporter activity by cell-based reporter assay; assay type: functional
Summary of the method: as §1

[5] = Inhibition of […]/Tcf-4 pathway in human Tcf 33.13 cell assessed as inhibition of reporter activity by cell-based reporter assay; assay type: functional
Summary of the method: as §1

[6] = Ratio of Drug level in tumor to mouse plasma at 50 mg/kg, po
Summary of the method: (§2)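 Tumour-bearing nude mice (n = 4) given one oral dose (50 or 200 mg/kg); plasma and tumour drug concentrations (ng/mL) measured 8 h after dosing; tumour/plasma ratio calculated from these.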

[7] = Oral bioavailability in mouse at 25 mg/kg; assay type: ADME, organism-based; conditions: in vivo
Summary of the method: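 Female nude mice dosed orally at 25 mg/kg; oral bioavailability (%) determined from pharmacokinetic study.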

[8] = Drug level in tumor of nude mouse bearing HT29 or HCT116 cells at 50 mg/kg, po after 8 hrs; assay type: ADME, organism-based, Neoplasm, HCT-116; parameters: dose 50 mg/kg, route oral; conditions: read-out: Ct
Summary of the method: as §2

[9] = Plasma concentration in nude mouse at 50 mg/kg, po after 8 hrs; assay type: ADME, organism-based; parameters: dose 50 mg/kg, route oral
Summary of the method: as §2

[10] = Ratio of Drug level in tumor to mouse plasma at 200 mg/kg, po
Summary of the method: as §2

[11] = Plasma concentration in mouse at 200 mg/kg, po after 8 hrs; assay type: ADME, organism-based; parameters: dose 200 mg/kg, route oral
Summary of the method: as §2

[12] = test system: HCT-116; assay: Antitumor activity against human HCT116 cells xenografted in nude mouse assessed as tumor growth inhibition at 200 mg/kg, po after 17 days; assay type: functional; conditions: HCT-116, 408 h, read-out: TGI
Summary of the method: (§3)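 Nude mice carrying subcutaneous HT29 or HCT116 tumours; oral dosing at 25, 50, 100 or 200 mg/kg once daily for 17 days; tumour volume measured; growth inhibition assessed at end of treatment.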

[13] = test system: HT-29; assay: Antitumor activity against human HT-29 cells xenografted in nude mouse assessed as tumor growth inhibition at 200 mg/kg, po after 17 days; assay type: functional; conditions: HT-29, 408 h, read-out: TGI
Summary of the method: as §3

[14] = Drug level in tumor of nude mouse bearing HT29 or HCT116 tumor at 200 mg/kg, po after 8 hrs; assay type: ADME, organism-based, Neoplasm; parameters: dose 200 mg/kg, route oral; conditions: read-out: Ct
Summary of the method: as §2

[15] = Aqueous solubility at pH 3; assay type: physicochemical
Summary of the method: (§4)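 Water solubility measured in µg/mL at pH 7.4 and at pH 3.0.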

[16] = Aqueous solubility at pH 7.4; assay type: physicochemical
Summary of the method: as §4

**Q.** Which results are given for `Cc1ccc2c(NCc3ccc(NC(=O)C4CCN(Cc5ccccc5)CC4)cc3)nc(N3CCC(N4CCCC4)CC3)nc2c1`?
**A.** IC50 [1]: 850 nM; IC50 [2]: > 8090 nM; IC50 [3]: 960 nM

**Q.** Which IC50 [1] does the source give for `Cc1ccc2c(NCc3ccc(NC(=O)C4CCN(Cc5ncc[nH]5)CC4)cc3)nc(N(C)C)nc2c1` here?
**A.** > 20000 nM

**Q.** What about the IC50 [2] of the same compound?
**A.** > 20000 nM

**Q.** And the IC50 [3]?
**A.** > 20000 nM

**Q.** With `Cc1ccc2c(NCc3ccc(NC(=O)C4CCN(C)CC4)cc3)nc(N(C)C)nc2c1` as the compound, how does the IC50 [1] read?
**A.** 1670 nM

**Q.** And the IC50 [2]?
**A.** > 17300 nM

**Q.** What about the IC50 [3] of the same compound?
**A.** 1920 nM

**Q.** What does the source list for `COc1ccc(CN2CCC(C(=O)Nc3ccc(CNc4nc(N(C)C)nc5cc(C)ccc45)cc3)CC2)cc1`?
**A.** IC50 [1]: 450 nM; IC50 [2]: > 6180 nM; IC50 [3]: 520 nM

**Q.** Which IC50 [2] does the source give for `Cc1ccc2c(NCc3ccc(NC(=O)C4CCN(Cc5ccc(Cl)cn5)CC4)cc3)nc(N(C)C)nc2c1` here?
**A.** > 5400 nM

**Q.** And the IC50 [4]?
**A.** 570 nM

**Q.** And the IC50 [5]?
**A.** 410 nM

**Q.** For `Cc1ccc2c(NCc3ccc(NC(=O)C4CCN(Cc5ccccc5)CC4)cc3)nc(N3CCCC3)nc2c1`, which IC50 [1] is on record?
**A.** 790 nM

**Q.** And the IC50 [2]?
**A.** > 7790 nM

**Q.** What about the IC50 [3] of the same compound?
**A.** 660 nM

**Q.** Which results are given for `Cc1ccc2c(NCc3ccc(NC(=O)C4CCN(Cc5ccccc5)CC4)cc3)nc(N3CCC3)nc2c1`?
**A.** IC50 [1]: 800 nM; IC50 [2]: > 8500 nM; IC50 [3]: 1000 nM

**Q.** With `Cc1ccc2c(NCc3ccc(NC(=O)C4CCN(Cc5ccc(Cl)cc5)CC4)cc3)nc(N(C)C)nc2c1` as the compound, how does the IC50 [1] read?
**A.** 320 nM

**Q.** And the IC50 [2]?
**A.** > 3180 nM

**Q.** What about the IC50 [3] of the same compound?
**A.** 390 nM

**Q.** Which IC50 [1] does the source give for `Cc1ccc2c(NCc3ccc(NC(=O)C4CCN(C5CCCCC5)CC4)cc3)nc(N(C)C)nc2c1` here?
**A.** 810 nM

**Q.** And the IC50 [2]?
**A.** > 8320 nM

**Q.** And the IC50 [3]?
**A.** 750 nM

**Q.** Which Ratio [6] does the source give for `Cc1ccc2c(NCc3ccc(NC(=O)C4CCN(Cc5ccc(F)cc5)CC4)cc3)nc(N(C)C)nc2c1` here?
**A.** 220

**Q.** And the IC50 [1]?
**A.** 190 nM

**Q.** What about the IC50 [2] of the same compound?
**A.** > 4820 nM

**Q.** And the IC50 [3]?
**A.** 220 nM

**Q.** And the bioavailability [7]?
**A.** 46%

**Q.** And the concentration at 8 h [8]?
**A.** 70300 ng/mL

**Q.** And the concentration at 8 h [9]?
**A.** 440 ng/mL

**Q.** What does the source list for `Cc1ccc2c(NCc3ccc(NC(=O)C4CCN(CC(C)C)CC4)cc3)nc(N(C)C)nc2c1`?
**A.** IC50 [1]: 960 nM; IC50 [2]: > 10500 nM; IC50 [3]: 650 nM

**Q.** What does the source list for `CCNc1nc(NCc2ccc(NC(=O)C3CCN(Cc4ccccc4)CC3)cc2)c2ccc(C)cc2n1`?
**A.** IC50 [1]: 1130 nM; IC50 [2]: > 2140 nM; IC50 [3]: 1380 nM

**Q.** Which results are given for `Cc1ccc2c(NCc3ccc(NC(=O)C4CCN(Cc5cccc(F)c5)CC4)cc3)nc(N(C)C)nc2c1`?
**A.** IC50 [1]: 350 nM; IC50 [2]: > 4170 nM; IC50 [3]: 330 nM

**Q.** Which results are given for `CCCCN1CCC(C(=O)Nc2ccc(CNc3nc(N(C)C)nc4cc(C)ccc34)cc2)CC1`?
**A.** IC50 [1]: 1170 nM; IC50 [2]: > 10500 nM; IC50 [3]: 1470 nM

**Q.** Which results are given for `Cc1ccc2c(NCc3ccc(NC(=O)C4CCN(Cc5ccc(F)cc5Cl)CC4)cc3)nc(N(C)C)nc2c1`?
**A.** IC50 [1]: 210 nM; IC50 [2]: > 5910 nM; IC50 [3]: 520 nM

**Q.** For `Cc1ccc2c(NCc3ccc(NC(=O)C4CCN(Cc5ccccc5)CC4)cc3)nc(N(C)C)nc2c1`, which Ratio [10] is on record?
**A.** 40

**Q.** And the concentration at 8 h [11]?
**A.** 2970 ng/mL

**Q.** And the IC50 [1]?
**A.** 760 nM

**Q.** What about the IC50 [2] of the same compound?
**A.** > 7050 nM

**Q.** What about the inhibition in vivo at 200 mg/kg [12] of the same compound?
**A.** 20%

**Q.** And the inhibition in vivo at 200 mg/kg [13]?
**A.** 20%

**Q.** What about the IC50 [3] of the same compound?
**A.** 740 nM

**Q.** What about the concentration at 8 h [14] of the same compound?
**A.** 90700 ng/mL

**Q.** And the solubility [15]?
**A.** > 100 µg/mL

**Q.** What about the bioavailability [7] of the same compound?
**A.** 41%

**Q.** What about the solubility [16] of the same compound?
**A.** 43 µg/mL (≈ 84.5 µM)

**Q.** What does the source list for `Cc1ccc(CN2CCC(C(=O)Nc3ccc(CNc4nc(N(C)C)nc5cc(C)ccc45)cc3)CC2)cc1`?
**A.** IC50 [1]: 500 nM; IC50 [2]: > 4150 nM; IC50 [3]: 470 nM

**Q.** With `Cc1ccc2c(NCc3ccc(NC(=O)C4CCN(Cc5ccccc5)CC4)cc3)nc(N3CCN(C)CC3)nc2c1` as the compound, how does the IC50 [1] read?
**A.** 1320 nM

**Q.** And the IC50 [2]?
**A.** > 17700 nM

**Q.** And the IC50 [3]?
**A.** 1580 nM

**Q.** With `Cc1ccc2c(NCc3ccc(NC(=O)C4CCN(Cc5ccccc5)CC4)cc3)nc(N3CCN[C@@H](C)C3)nc2c1` as the compound, how does the IC50 [1] read?
**A.** 1460 nM

**Q.** And the IC50 [2]?
**A.** > 8860 nM

**Q.** And the IC50 [3]?
**A.** 1920 nM

**Q.** For `CCN1CCN(c2nc(NCc3ccc(NC(=O)C4CCN(Cc5ccccc5)CC4)cc3)c3ccc(C)cc3n2)CC1`, which IC50 [1] is on record?
**A.** 1120 nM

**Q.** And the IC50 [2]?
**A.** > 13000 nM

**Q.** And the IC50 [3]?
**A.** 1260 nM

**Q.** With `CNc1nc(NCc2ccc(-c3ccccc3C(=O)OC)cc2)c2ccccc2n1` as the compound, how does the IC50 [3] read?
**A.** 600 nM

**Q.** Which results are given for `Cc1ccc2c(NCc3ccc(NC(=O)C4CCN(Cc5ccccc5)CC4)cc3)nc(N3CCCCCC3)nc2c1`?
**A.** IC50 [1]: 960 nM; IC50 [2]: > 6880 nM; IC50 [3]: 1040 nM

**Q.** For `Cc1ccc2c(NCc3ccc(NC(=O)C4CCN(Cc5ccccc5)CC4)cc3)nc(N(C)CCCN(C)C)nc2c1`, which IC50 [1] is on record?
**A.** 1310 nM

**Q.** What about the IC50 [2] of the same compound?
**A.** > 8620 nM

**Q.** What about the IC50 [3] of the same compound?
**A.** 1410 nM

**Q.** With `Cc1ccc2c(NCc3ccc(NC(=O)C4CCN(Cc5ccccc5)CC4)cc3)nc(N3CCNC(CCO)C3)nc2c1` (configuration not stated) as the compound, how does the IC50 [1] read?
**A.** 2120 nM

**Q.** And the IC50 [2]?
**A.** > 8420 nM

**Q.** And the IC50 [3]?
**A.** 2270 nM

**Q.** Which results are given for `Cc1ccc2c(NCc3ccc(NC(=O)C4CCN(Cc5ccccc5)CC4)cc3)nc(N(C)CCN(C)C)nc2c1`?
**A.** IC50 [1]: 1440 nM; IC50 [2]: > 8830 nM; IC50 [3]: 2260 nM

**Q.** What does the source list for `Cc1ccc2c(NCc3ccc(NC(=O)C4CCN(C(=O)OC(C)(C)C)CC4)cc3)nc(N(C)C)nc2c1`?
**A.** IC50 [1]: 850 nM; IC50 [2]: > 4820 nM; IC50 [3]: 760 nM

**Q.** With `Cc1ccc2c(NCc3ccc(NC(=O)C4CCN(Cc5ccccc5F)CC4)cc3)nc(N(C)C)nc2c1` as the compound, how does the IC50 [1] read?
**A.** 320 nM

**Q.** And the IC50 [2]?
**A.** > 6670 nM

**Q.** And the IC50 [3]?
**A.** 530 nM

**Q.** What does the source list for `Cc1ccc2c(NCc3ccc(NC(=O)C4CCN(Cc5ccco5)CC4)cc3)nc(N(C)C)nc2c1`?
**A.** IC50 [1]: 1930 nM; IC50 [2]: > 20000 nM; IC50 [3]: 1830 nM

**Q.** For `Cc1ccc2c(NCc3ccc(NC(=O)C4CCN(Cc5ccncc5)CC4)cc3)nc(N(C)C)nc2c1`, which IC50 [2] is on record?
**A.** > 8070 nM

**Q.** What about the IC50 [4] of the same compound?
**A.** 1180 nM

**Q.** And the IC50 [5]?
**A.** 900 nM
